Source: PubChem
TDP2 absorb: human TDP2 enzyme inhibitors, primary screen, biochemical, epi absorbance, recombinant enzyme; AID 720702, 2013; T5PNP hydrolysis, p-nitrophenol absorbance 415 nm; Tyrosyl-DNA phosphodiesterase 2 (Homo sapiens), O95551; actives 0.34% (n = 370,000); inhibition, % at 12.8 µM;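 active = inhibition above the mean of all tested compounds plus 3 SD, set per campaign, cut at about 25% in these data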;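 note: 0% = DMSO with enzyme and 100% = buffer with substrate but no TDP2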
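Read-out basis: percent inhibition. System: recombinant human TDP2. Buffer or medium: Mg2+-containing Tris-HCl buffer, pH 7.5. Repeats: single replicate. Timing: reaction 2 h, 37 °C. Benchmarks: high control without enzyme, low control DMSO plus TDP2. Probe or stimulus: 5 mM T5PNP. Doses: 12.8 µM only. Measured by: epi absorbance of p-nitrophenol freed from T5PNP by hydrolysis.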
MBD2 inh: inhibitors of MBD2 binding to methylated DNA, primary screen, biochemical, TR-FRET, DNA-binding domain, human | Methyl-CpG-binding domain protein 2 (Homo sapiens), Q9UBB5 | MBD2 binding to methylated oligonucleotide | inhibition, % at 4.4 µM | actives 0.31% (n = 370,000); in the data active = inhibition above about 13%
LEDGF integ inh: blockers of LEDGF/p75-dependent integrase strand transfer – biochemical, TR-FRET, high throughput, primary screen; HIV-1 integrase (with human LEDGF/p75); TR-FRET IN-LEDGF/p75 DNA integration, Eu/Cy5; inhibition, % at 3.7 µM; actives 0.64% (n = 370,000);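 active = inhibition above the screen-wide mean plus 3 SD, cut at about 13% in these data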;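 note: signal is the Cy5 over europium emission ratio at 671 and 618 nm; 0% = plate median of compound wells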
core dimer inh: inhibitors of HCV core protein dimerization, primary screen, biochemical, TR-FRET, high-throughput; inhibition, % at 5 µM; TR-FRET GST/Flag-core106 dimerization, 1536-well; actives 0.33% (n = 300,000);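 active = inhibition above the mean of all tested compounds plus 3 SD, set per screening campaign, cut at about 45% in these data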
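System: GST/Flag-tagged HCV core106 proteins. Incubation: compound-protein-antibody incubation 4 h at 22.5 °C. Technique: HTRF with 340 nm excitation, 617/671 nm emission. Medium: KF-containing HEPES buffer, pH 7.45, DTT, CHAPS, BSA. Read-out: inhibition (%) from 671 over 617 nm ratio. Also added: Eu(K)-anti-GST 90 ng/mL plus XL665-anti-Flag 1 µg/mL.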
UHRF1 MBD2 ctr: UHRF1 methylated DNA binding inhibitors, primary screen, counter-screen for MBD2 inhibitor project, biochemical, TR-FRET, human UHRF1, single concentration; UHRF1 binding to methylated oligo; inhibition, % at 4.4 µM; actives 0.75% (n = 370,000); AID 687016, 2013; in the data active = inhibition above about 21%;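 note: UHRF1 SRA domain binding a hemimethylated CpG hairpin DNA probe; 0% = median of test compound wells and 100% = reference inhibitor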
Target sequence (Q96T88 whole entry, looked up, the tested form may be a part): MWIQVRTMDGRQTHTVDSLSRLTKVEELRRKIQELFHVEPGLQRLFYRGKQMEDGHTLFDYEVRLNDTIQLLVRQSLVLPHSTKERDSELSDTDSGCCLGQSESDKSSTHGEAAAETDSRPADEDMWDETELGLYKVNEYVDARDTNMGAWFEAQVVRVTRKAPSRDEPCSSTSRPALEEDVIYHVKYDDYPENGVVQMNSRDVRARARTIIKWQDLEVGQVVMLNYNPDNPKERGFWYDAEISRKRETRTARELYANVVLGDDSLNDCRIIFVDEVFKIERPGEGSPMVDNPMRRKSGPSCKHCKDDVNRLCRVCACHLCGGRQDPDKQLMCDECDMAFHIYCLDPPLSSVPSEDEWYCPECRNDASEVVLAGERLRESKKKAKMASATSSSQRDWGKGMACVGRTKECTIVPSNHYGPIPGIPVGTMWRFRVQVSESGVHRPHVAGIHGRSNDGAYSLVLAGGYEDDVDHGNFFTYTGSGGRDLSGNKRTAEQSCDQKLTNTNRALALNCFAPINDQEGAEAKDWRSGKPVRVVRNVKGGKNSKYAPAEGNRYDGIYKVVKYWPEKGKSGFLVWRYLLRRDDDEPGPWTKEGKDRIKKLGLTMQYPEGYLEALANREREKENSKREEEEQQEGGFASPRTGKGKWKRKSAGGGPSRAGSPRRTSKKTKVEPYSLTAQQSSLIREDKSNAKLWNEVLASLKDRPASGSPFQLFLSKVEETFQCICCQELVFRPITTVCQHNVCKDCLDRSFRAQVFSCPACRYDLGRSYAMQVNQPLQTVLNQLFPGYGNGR
An asterisk follows results filed as active; / = no result shown. Only some compounds are listed: those with a hit (about 1.8% of all), similar ones and a draw of the others.

SMILES	TDP2 absorb	MBD2 inh	LEDGF integ inh	core dimer inh	UHRF1 MBD2 ctr
O=[N+]([O-])CC(=Nc1ccc(Cl)cc1)N/N=C\c1oc(O)c2ccccc12	-7	4	6	61*	-2
N#Cc1ccc(/C=C2\CC3(OC(=O)c4ccc(Cl)cc4)CCCN2C3)cc1 (configuration not stated)	-3	-7	1	/	-3
Cc1ccc(NC(=O)C2Cc3ccccc3O/C2=N\O)cc1C (configuration not stated)	7	3	4	/	21*
COC(=O)CC1OCC=C2CN3CCC45C6=CC(=O)C(=O)C([N+](=O)[O-])=C6NC4C1C2CC35 (configuration not stated)	68*	16*	-3	/	20
C=C(C)CN=CC1(C)CCC(C)=CO1 (configuration not stated)	0	0	-3	/	37*
Cc1ccc(S(=O)(=O)N2Cc3ccccc3CC2C(=O)Nc2ccc3c(c2)OCO3)cc1 (configuration not stated)	5	3	-1	54*	-1
CCCc1nc2ccc(C(=O)OC)cn2c1Cc1ccccc1	4	11	-4	/	25*
CC(C)=CCc1cc(-c2oc3cc(O)cc(O)c3c(=O)c2O)ccc1O	-5	1	4	-1	7
C[C@H](O)[C@@H]1CN2CCc3ccc(N4CCOCC4)cc3[C@@H]2C[C@@H]1N(C)CC1CCCCC1	-10	-2	-1	/	-4
Cc1c(CNCC(C)c2ccccc2)c(C(=O)O)c(C)n1Cc1ccccc1 (configuration not stated)	2	3	4	0	1
O=C(Nc1ccc(OC(=O)c2cccs2)cc1)c1ccco1	10	10	1	1	24*
Cc1cc(C)c2c(c1)C1C=CCC1C(c1ccc(S(=O)(=O)N3CCOCC3)cc1)N2 (configuration not stated)	-12	0	0	63*	-1
CCOC(=O)[C@]12CCCCC/C=C\1N(Cc1ccc(OC)cc1)C(=O)[C@H]2CC(=O)NCc1ccc(OC)c(OC)c1	8	0	-2	/	1
COc1ccc(C(=O)/C=C(\Nc2ccc(F)cc2)c2ccc(OC)cc2OC)c(OC)c1	-5	3	1	/	-1
COc1ccc(CNC(=O)O[C@H]2CC[C@@]34CCCN3C(=O)CCC[C@H]4C2)cc1	2	2	3	/	-3
CCC(C)Nc1nc(C)nc2c1nnn2Cc1ccccc1 (configuration not stated)	1	3	3	/	1
CCOC(=O)C1=CN(Cc2ccco2)S(=O)(=O)N(C)C1CC (configuration not stated)	6	2	6	/	22*
COc1ccc(CNCC#CC2=CCCCC2)c(OC)c1	-4	0	3	/	-2
COCCNC(=O)C1(C)CCCN(C(=O)c2ccc(C(F)(F)F)cc2)C1 (configuration not stated)	6	-2	-2	/	-2
CC(C)CCNC(=O)[C@H](CSCc1ccccc1)N1Cc2ccccc2C1=O	-5	-3	-1	4	4
Cn1c(=O)c(C(=O)COC(=O)c2cc(-c3ccco3)nc3ccccc23)c(N)n(CC2CC2)c1=O	/	/	/	57*	/
CCNC(=S)N/N=C(\C)c1cccc(C(F)(F)F)c1	9	-6	5	3	36*
COC(=O)C1CN(Cc2cn(Cc3ccc(C)cc3)nn2)CCS(=O)(=O)N1Cc1ccc(C)cc1 (configuration not stated)	-12	10	6	/	15
O=C(CSc1nc2ccccc2n1CCc1ccccc1)c1ccc(O)c(O)c1	-10	26*	32*	/	57*
COC1=CC(=Cc2c(N)n3nc(CC(=O)N4CCCCC4)sc3nc2=O)C=C(OC)C1=O	-8	12	0	-12	32*
SMILES	TDP2 absorb	MBD2 inh	LEDGF integ inh	core dimer inh	UHRF1 MBD2 ctr
Cc1ccc(OCC(=O)c2ccc(Cl)s2)c([N+](=O)[O-])n1	10	-9	6	57*	-8
CC(C)(C)c1ccc(/C([O-])=C(/C(=S)NCc2ccco2)[n+]2ccccc2)cc1	/	/	/	53*	/
COc1ccc(-c2cc(C(=O)NN=Cc3ccccc3F)[nH]n2)cc1	4	5	-5	/	0
c1cnc(SCC2CCCCC2)c(-c2nc3ccccc3[nH]2)c1	1	-5	5	/	-3
CC(=O)N1CCN(C(=O)CCn2nnc3ccccc32)CC1	17	-3	-2	/	-1
Cc1sc(NC(=O)C2=COCCO2)nc1-c1ccc(Br)cc1	-4	-6	1	5	30*
Cc1ccc(NC(=O)C2CCN(S(=O)(=O)c3cc([N+](=O)[O-])ccc3Cl)CC2)nc1	1	-4	1	/	-2
COc1ccc(C(=O)CCc2ccc(OC)c(OC)c2)cc1	-26	-1	7	12	4
CCOC(=O)[C@]12CCCCC/C=C\1N(Cc1ccc(OC)cc1)C(=O)[C@H]2CC(=O)NCCCCc1ccccc1	2	-3	6	/	-4
COc1ccc(CCC[C@H](CCC(=O)N(c2ccccc2)c2ccccc2)CCc2ccccc2)cc1	9	-3	-3	/	1
NC(=O)c1ncn([C@@H]2O[C@H](CNCc3cccc4c3sc3ccccc34)[C@@H](O)[C@H]2O)n1	-4	9	-2	/	22*
Nc1c(/C=C2/C=CC(=O)C(O)=C2)c(=O)nc2sc(CC(=O)N3CCCCC3)nn12	-13	6	16*	-7	26*
O=S(=O)(c1ccc2c(c1)C(=NO)c1cc(S(=O)(=O)N3CCCCC3)ccc1-2)N1CCCCC1	3	-6	-2	48*	8
O=C(O)CCCCCN=Cc1c(O)c2ccccc2oc1=O	0	-3	-3	-3	23*
Cn1c2ccccc2c2cc(/C=N/NC(=O)c3cc(O)ccc3O)ccc21	11	6	42*	38	11
COCCCn1c(SCC(=O)N2CCc3ccccc32)nnc1-c1ccoc1C	1	-3	3	55*	5
Cc1csc(N=Cc2ccc([N+](=O)[O-])o2)n1	4	10	21*	/	22*
